Results taken from ChEMBL document CHEMBL1157145, “Cytotoxic activity of proflavine diureas: synthesis, antitumor, evaluation and DNA binding properties of 1',1''-(acridin-3,6-diyl)-3',3''-dialkyldiureas” (Bioorg Med Chem, 2008).
Calls of active or inactive are those of the source. The calls are words filed in the database; no cut-off is given here.

What was measured:
HCT-116 [1] = assay: Cell cycle arrest in human HCT116 cells assessed as accumulation at G2/M phase at 5.10 uM after 24 hrs; type: functional
Summary of the method: (§1)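 Cells seeded at 8 · 10^5 per 60 mm dish, allowed to settle 24 h (37 °C, 5% CO2), then exposed to the drug for 24 or 48 h. Adherent plus floating cells (5 · 10^5) were fixed in cold 70% ethanol at −20 °C overnight, treated with RNase A (100 µg/mL) and stained with propidium iodide (20 µg/mL) in Vindelov's solution for 30 min at RT. Flow cytometry used 488 nm excitation, FL-2 at 585 ± 21 nm, and histograms were modelled for G0/G1, S and G2/M fractions.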

HCT-116 [2] = assay: Cell cycle arrest in human HCT116 cells assessed as accumulation at G2/M phase at 5.10 uM after 48 hrs; type: functional; summary of the method: as §1
HCT-116 [3] = assay: Induction of DNA fragmentation in human HCT116 cells after 48 hrs; type: functional, cell-based
Summary of the method: (§2)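 HCT-116 cells were treated for 24 or 48 h. Adherent and floating cells (5 × 10^5) were pooled, fixed in cold 70% ethanol and held overnight at −20 °C. Samples were treated with RNase A (100 µg/mL) and stained with propidium iodide (20 µg/mL) in Vindelov's solution for 30 min at RT. Flow cytometry used 488 nm excitation with emission at 585 nm. Subdiploid (subG0/G1) particles were scored on a logarithmic scale, with debris gated out on FSC × SSC.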

DNA [4] = assay: Binding affinity to calf thymus DNA at 4 uM by fluorescence spectrophotometric titration; type: nucleic-acid assay; settings: Bos taurus
Summary of the method: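 ctDNA sonicated in TE buffer, concentration taken from A260 and given in base pairs. Compound (4 µM) in 0.01 M Tris, pH 7.4, 25 °C titrated with ctDNA (0–55 µM bp) until spectra stopped changing. Excitation 424 nm, slit widths 10 nm; binding constant derived from the change in emission.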

DNA [5] = assay: Binding affinity to calf thymus DNA at 50 uM by circular dichroism spectrophotometric titration; type: nucleic-acid assay; settings: Bos taurus
HeLa [6] = assay: Cytotoxicity against human HeLa cells after 48 hrs by MTT assay; type: functional, cell-based
HeLa [7] = assay: Cytotoxicity against human HeLa cells after 72 hrs by MTT assay; type: functional, cell-based
HCT-116 [8] = assay: Cytotoxicity against human HCT116 cells after 48 hrs by MTT assay; type: functional, cell-based; settings: HCT-116, 48 h
HCT-116 [9] = assay: Cytotoxicity against human HCT116 cells after 72 hrs by MTT assay; type: functional, cell-based; settings: Homo sapiens, HCT-116, 72 h
HeLa [10] = assay: Antiproliferative activity against human HeLa cells assessed as increase of floating cells in total cell population at 7.80 uM after 24 hrs; type: functional
Summary of the method: (§3)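 Cells seeded (8 · 10^5 per 60 mm dish), allowed to settle 24 h at 37 °C, 5% CO2, then treated with a single concentration for 24 or 48 h. Adherent and floating cells counted by Coulter counter. Total cell number given as % of untreated control; floating cells as % of total cell number.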

HeLa [11] = assay: Antiproliferative activity against human HeLa cells assessed as decrease in total cell population at 7.80 uM after 24 hrs; type: functional; design: scale not given: the % may be the effect or the level left; summary of the method: as §3
HeLa [12] = assay: Antiproliferative activity against human HeLa cells assessed as increase of floating cells in total cell population at 7.80 uM after 48 hrs; type: functional; summary of the method: as §3
HeLa [13] = assay: Antiproliferative activity against human HeLa cells assessed as decrease in total cell population at 7.80 uM after 48 hrs; type: functional; design: scale not given: the % may be the effect or the level left; summary of the method: as §3
HCT-116 [14] = assay: Antiproliferative activity against human HCT116 cells assessed as increase of floating cells in total cell population at 5.10 uM after 24 hrs; type: functional; summary of the method: as §3
HCT-116 [15] = assay: Antiproliferative activity against human HCT116 cells assessed as decrease in total cell population at 5.10 uM after 24 hrs; type: functional; design: scale not given: the % may be the effect or the level left; summary of the method: as §3
HCT-116 [16] = assay: Antiproliferative activity against human HCT116 cells assessed as increase of floating cells in total cell population at 5.10 uM after 48 hrs; type: functional; summary of the method: as §3
HCT-116 [17] = assay: Antiproliferative activity against human HCT116 cells assessed as decrease in total cell population at 5.10 uM after 48 hrs; type: functional; design: scale not given: the % may be the effect or the level left; summary of the method: as §3
HeLa [18] = assay: Induction of apoptosis in human HeLa cells at 7.80 uM after 24 hrs; type: functional
Summary of the method: (§4)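 After 24 or 48 h of drug exposure, all cells were collected, combining trypsinised adherent cells with floating cells from the medium. Cells (1 × 10^6) were fixed in cold 70% ethanol overnight at −20 °C and stained with DAPI (10 µg/mL) for 30 min in the dark at RT. Under fluorescence microscopy, 300 cells per sample were scored, with condensed or fragmented nuclei counted as apoptotic.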

HeLa [19] = assay: Induction of apoptosis in human HeLa cells at 7.80 uM after 48 hrs; type: functional; summary of the method: as §4
HCT-116 [20] = assay: Induction of apoptosis in human HCT116 cells at 5.10 uM after 24 hrs; type: functional; summary of the method: as §4
HCT-116 [21] = assay: Induction of apoptosis in human HCT116 cells at 5.10 uM after 48 hrs; type: functional; summary of the method: as §4
HCT-116 [22] = assay: Induction of DNA fragmentation in human HCT116 cells after 24 hrs; type: functional, cell-based; summary of the method: as §2
HeLa [23] = assay: Cell cycle arrest in human HeLa cells assessed as accumulation at G0/G1 phase at 7.80 uM after 24 hrs; type: functional; summary of the method: as §1
HeLa [24] = assay: Cell cycle arrest in human HeLa cells assessed as accumulation at G0/G1 phase at 7.80 uM after 48 hrs; type: functional; summary of the method: as §1
HCT-116 [25] = assay: Cell cycle arrest in human HCT116 cells assessed as accumulation at G0/G1 phase at 5.10 uM after 24 hrs; type: functional
Summary of the method: (§5)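 Adherent plus floating cells (5 · 10^5) collected 24 or 48 h after treatment, fixed in cold 70% ethanol at −20 °C overnight, washed in PBS. RNase A (100 µg/mL) and propidium iodide (20 µg/mL) in Vindelov's solution, 30 min at RT. Flow cytometry with 488 nm excitation, emission 585 ± 21 nm; % cells per cycle phase from DNA content histograms.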

HCT-116 [26] = assay: Cell cycle arrest in human HCT116 cells assessed as accumulation at G0/G1 phase at 5.10 uM after 48 hrs; type: functional; summary of the method: as §5
HeLa [27] = assay: Cell cycle arrest in human HeLa cells assessed as accumulation at S phase at 7.80 uM after 24 hrs; type: functional; summary of the method: as §1
HeLa [28] = assay: Cell cycle arrest in human HeLa cells assessed as accumulation at S phase at 7.80 uM after 48 hrs; type: functional; summary of the method: as §1
HCT-116 [29] = assay: Cell cycle arrest in human HCT116 cells assessed as accumulation at S phase at 5.10 uM after 24 hrs; type: functional; summary of the method: as §1
HCT-116 [30] = assay: Cell cycle arrest in human HCT116 cells assessed as accumulation at S phase at 5.10 uM after 48 hrs; type: functional; summary of the method: as §1
HeLa [31] = assay: Cell cycle arrest in human HeLa cells assessed as accumulation at G2/M phase at 7.80 uM after 24 hrs; type: functional; summary of the method: as §1
HeLa [32] = assay: Cell cycle arrest in human HeLa cells assessed as accumulation at G2/M phase at 7.80 uM after 48 hrs; type: functional; summary of the method: as §1

## CCCCCNC(=O)Nc1ccc2cc3ccc(NC(=O)NCCCCC)cc3nc2c1.Cl
HCT-116 [1]
  Activity: 44.05%
HCT-116 [2]
  Activity: 37.04%
HCT-116 [3]
  Activity: Active
DNA [4]
  K: 1.7 ×10⁵ /M
DNA [5]
  Activity: Active
HeLa [6]
  IC50: 7.78 µM
HeLa [7]
  IC50: 13.3 µM
HCT-116 [8]
  IC50: 5.12 µM
HCT-116 [9]
  IC50: 3.48 µM
HeLa [10]
  Activity: 3.86%
HeLa [11]
  Activity: 87.47%
HeLa [12]
  Activity: 3.62%
HeLa [13]
  Activity: 101.34%
HCT-116 [14]
  Activity: 78.81%
HCT-116 [15]
  Activity: 45.85%
HCT-116 [16]
  Activity: 88.58%
HCT-116 [17]
  Activity: 21.22%
HeLa [18]
  Activity: 1.33%
HeLa [19]
  Activity: 0.89%
HCT-116 [20]
  Activity: 10.67%
HCT-116 [21]
  Activity: 11.33%
HCT-116 [22]
  Activity: Active
HeLa [23]
  Activity: 61%
HeLa [24]
  Activity: 72.24%
HCT-116 [25]
  Activity: 38.62%
HCT-116 [26]
  Activity: 40.8%
HeLa [27]
  Activity: 25.46%
HeLa [28]
  Activity: 17.38%
HCT-116 [29]
  Activity: 17.34%
HCT-116 [30]
  Activity: 22.16%
HeLa [31]
  Activity: 13.54%
HeLa [32]
  Activity: 10.39%
